Experiments:
[1] = test system: CREB-mediated gene transcription; assay: CREB Renilla luciferase; format: cell-based; conditions: read-out: CREB inhibition IC50; inhibition of CREB-mediated gene transcription in HEK 293T cells, CRE-RLuc, 30 min peptide then Fsk 10 μmol/L for 5 h
Method in brief: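 HEK 293T cells were transfected for 3 h with 2 μg pCRE-RLuc (Renilla luciferase driven by three CRE copies) by lipofection, then replated overnight. Peptides at graded concentrations were added for 30 min before forskolin (10 μmol/L), then incubated 5 h at 37 °C. Lysate Renilla luciferase was normalized to well protein (RLU/μg) and expressed as % CREB activity. IC50 came from nonlinear regression.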

HEK 293T cells [2] = assay: Cell uptake by confocal microscopy of FITC-labeled peptides; format: cell-based; conditions: FITC-labeled peptides at 10 μmol/L, 4 h
Method in brief: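 HEK 293T cells attached overnight, then received FITC-labeled peptides in DMEM (0.1% DMSO) at final 1, 10 and 20 μmol/L for 4 h at 37 °C, 5% CO2. After three PBS washes, cells were DAPI-stained (10 μg/mL, 10 min), washed, methanol-fixed 5 min and imaged by multiphoton laser scanning microscopy. The αB helix of KID served as control peptide.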

HEK 293T cells [3] = assay: Cell uptake by flow cytometry of FITC-labeled peptides; format: cell-based
Method in brief: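 Suspended HEK 293T cells (3 × 10^5, DMEM with 10% FBS) were mixed with FITC-labeled peptides in DMEM (0.1% DMSO) at final 1, 10 and 20 μmol/L for 30 min at room temperature in the dark. They were spun at 500×g, washed in staining buffer, resuspended and run on a flow cytometer. Mean fluorescence from two independent experiments was normalized to a reference stapled peptide at 20 μmol/L.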

[4] = test system: CREB-mediated transcription; conditions: read-out: IC50 in CREB Renilla luciferase reporter assay; cited from earlier work
KIX/KID interaction = conditions: up to 50 μmol/L; cited from earlier work

IC50 [1] [µM]	Cell uptake by confocal imaging (HEK 293T cells [2])	Fold increase of cell uptake compared to linear L3 and stapled S1 (HEK 293T cells [3]) [fold]	Structure (SMILES)	IC50 [4] [µM]	Inhibition of the KIX/KID interaction (in words) (KIX/KID interaction)
66	significant cell uptake	~4	CC(=O)N[C@@H](Cc1ccc(O)cc1)CN(CC(=O)N[C@@H](CCCCN)CN(CC(=O)N[C@@H](Cc1ccccc1)CN(CC(=O)N[C@H]1CCCCNc2c(F)c(F)c(c(F)c2F)Sc2c(F)c(F)c(c(F)c2F)Sc2c(F)c(F)c(c(F)c2F)NCCCC[C@@H](CN(CC(=O)N[C@@H](C)CN(CC(N)=O)S(C)(=O)=O)S(C)(=O)=O)NC(=O)CN(S(=O)(=O)CC(C)C)C[C@H](CC(C)C)NC(=O)CN(S(=O)(=O)CCN)C1)S(=O)(=O)CC(C)C)S(=O)(=O)CCN)S(C)(=O)=O [Compound S3]	–	–
–	–	–	O=C(Nc1ccc(Cl)cc1)c1cc2ccccc2cc1OP(=O)(O)O [KG-501]	5.4	no significant inhibition

Source: publication PMC12750372 (Acta Pharmaceutica Sinica. B, 2025)
